Article PMC3329623 (The Biochemical journal, 2009)
Read-outs that look alike come from different tables or passages of the source. Bridge positions count the residues as written; N and C are the ends. Ends that are not written are not given here.

Columns and labels:
[1] = biological target: zfα5(huW1-4)β1-1 blade swap integrin (human | zebrafish) (UniProt P08648); experiment: ELISA
[2] = biological target: zfα5β1-1(L206A) (zebrafish); experiment: ELISA
[3] = biological target: zfα5β1-1(D225A) (zebrafish); experiment: ELISA
[4] = biological target: zfα5(EPEK)β1-1 loop swap integrin (B2-C2 loop KEDTPH to EKEPL) (zebrafish); experiment: ELISA
[5] = biological target: zebrafish α5β1-1-Fc recombinant soluble integrin (zebrafish); experiment: ELISA
[6] = biological target: zfα5(SWAA)β1-1 loop swap integrin (D3-A3 loop RGRK to SWAA) (zebrafish); experiment: ELISA
[7] = biological target: zfα5(ASSIY)β1-1 loop swap integrin (D4-A4 loop RKEIRF to ASSIY) (zebrafish); experiment: ELISA
[8] = biological target: zfα5β1-1(Y204A) (zebrafish); experiment: ELISA
[9] = biological target: triple loop swap zfα5β1-1 integrin (KEDTPH to EKEPL, RGRK to SWAA and RKEIRF to ASSIY) (zebrafish); experiment: ELISA
[10] = test system: huα5β1-1, huα5β1-2 and huα5huβ1; experiment: inhibition of 50K binding to human α5 integrins; parameters: species or system human α5 / zebrafish or human β1; details: 1 mM Mn2+
Summary of the method: (§1)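 Receptors were Fc-fused α5β1 headpiece integrins expressed transiently in CHO-L761h cells and captured from supernatant on goat anti-human Fc. Binding of the biotinylated fibronectin fragment (2–3 nM) was run with 1 mM Mn2+ at room temperature. Peptide inhibitor was tested at 0.1–100 μg/ml and small-molecule inhibitor at 0.1–300 nM, both serially diluted. BSA-well background was subtracted; four replicate wells; at least three experiments.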

[11] = test system: zfα5β1-1, zfα5β1-2 and zfα5huβ1; experiment: inhibition of 70K binding to zebrafish α5 integrins; details: specificity control / antagonist test; 1 mM Mn2+
Summary of the method: as §1

α5β1 = details: cited from earlier work; for affinity for α5β1: phage display peptides
huα5β1-1 [12] = experiment: inhibition of 50K binding to huα5β1-1; parameters: species or system human α5 / zebrafish β1-1; details: control experiments
huα5β1-1 [13] = biological target: huα5β1-1 (UniProt P08648+Q3YAA1); experiment: Solid-phase inhibition of biotinylated 50K human fibronectin fragment; assay type: biochemical; details: read-out: Apparent KI values (nM), JSM6427, 50K; SD, n = 3
Summary of the method: (§2)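 Fc-fused soluble integrin (full α5 ectodomain plus β1 headpiece: PSI, hybrid, βI) from CHO-L761h supernatants 6 days after transient co-transfection, captured on anti-human Fc. Biotinylated fibronectin fragment (E. coli-made human 3Fn6-10 or FLAG-purified zebrafish 70K from 293-EBNA cells) at 2–3 nM, 1 mM Mn2+, room temperature. Inhibitor 0.1–300 nM, serially diluted. Four replicate wells, BSA background subtracted. Curves fitted by simulated annealing. KI = IC50/(1+[ligand]/KD).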

Triple swap = Triple swap (Danio rerio, UniProt A0ACM8Q6M2+Q3YAA1, K151E/E152K/D153E/DEL154/H156L/R184S/G185W/R186A/K187A/R250A/K251S/E252S/DEL254/F255Y/S520N); experiment: Solid-phase inhibition of biotinylated 70K zebrafish fibronectin-1 fragment; assay type: biochemical; details: read-out: Apparent KI values (nM), JSM6427, 70K; SD, n = 3
Summary of the method: as §2

zfα5(SWAA)β1-1 [14] = biological target: T1, zfα5(SWAA)β1-1 (Danio rerio, UniProt A0ACM8Q6M2+Q3YAA1, R184S/G185W/R186A/K187A/S520N); experiment: as above; assay type: biochemical; details: read-out: Apparent KI values (nM), JSM6427, 70K; SD, n = 3
Summary of the method: as §2

zfα5(SWAA)β1-1 [15] = biological target: T1, zfα5(SWAA)β1-1; assay type: biochemical; details: read-out: apparent KI values for JSM6427 (Figure 6 legend); SD, n = 3
Summary of the method: as §2

zfα5(SGAA)β1-1 = zfα5(SGAA)β1-1 (Danio rerio, UniProt A0ACM8Q6M2+Q3YAA1, R184S/R186A/K187A/S520N); assay type: biochemical; details: read-out: apparent KI values for JSM6427 (Figure 6 legend); SD, n = 3
Summary of the method: as §2

[16] = test system: human α5 with Ile-210 (equivalent of Leu-206) mutated to alanine; details: cited from earlier work
[17] = test system: human α5 with Tyr-208 (equivalent of Tyr-204) mutated to alanine; details: cited from earlier work
[18] = biological target: zfα5(huW1-4)β1-1 blade swap integrin (human | zebrafish) (UniProt P08648); experiment: ELISA; remark: listed apart in the source
[19] = biological target: zfα5(SWAA)β1-1 loop swap integrin (D3-A3 loop RGRK to SWAA) (zebrafish); experiment: ELISA; remark: listed apart in the source
[20] = biological target: triple loop swap zfα5β1-1 integrin (KEDTPH to EKEPL, RGRK to SWAA and RKEIRF to ASSIY) (zebrafish); experiment: ELISA; remark: listed apart in the source
[21] = biological target: human α5 / zebrafish β1-1-Fc recombinant soluble integrin (human | zebrafish, UniProt P08648;Q3YAA1); experiment: ELISA

## 50 kDa cell binding domain of human fibronectin (3Fn6-10) (domain or fragment)
[1]
  Kd: 1.3 nM

## 70 kDa cell binding fragment of zebrafish fibronectin-1 (3Fn6-10 including the EIIIB domain) (domain or fragment)
[1]
  Kd: 14 nM
[2]
  Kd: 106 nM
[3]
  Kd: 42 nM
[4]
  Kd: 4.6 nM
[5]
  fold higher affinity than for zfα5β1-2: 3 fold
[6]
  Kd: 1.7 nM
[7]
  Kd: 8.3 nM
[8]
  Kd: 79 nM
[9]
  Kd: 5.8 nM

## O=C(O)CN(CCN(CC(=O)O)CC(=O)O)CC(=O)O [EDTA]
[10]
  inhibition of 50K binding to human α5 integrins: fully inhibited
[11]
  inhibition of 70K binding to zebrafish α5 integrins: could be inhibited

## CRGDGFC (disulfide 1-7 (inferred)) [CRGDGFC]
α5β1
  affinity for α5β1: high affinity

## CRGDGWC (disulfide 1-7 (inferred)) [CRGDGWC]
α5β1
  affinity for α5β1: high affinity

## GACRRETADACGA (disulfide 3-11 (inferred))
huα5β1-1 [12]
  inhibition of 50K binding to huα5β1-1: ineffective

## GCRGDSPCG (disulfide 2-8 (inferred)) [cyclic RGD peptide]
[10]
  inhibition of 50K binding to human α5 integrins: fully inhibited
[11]
  inhibition of 70K binding to zebrafish α5 integrins: could be inhibited

## JSM6427
huα5β1-1 [13]
  Ki: 0.65 ± 0.15 nM
Triple swap
  Ki: 1.21 ± 0.04 nM
zfα5(SWAA)β1-1 [14]
  Ki: 7.2 ± 2.4 nM
zfα5(SWAA)β1-1 [15]
  Ki: 4.2 nM
zfα5(SGAA)β1-1
  Ki: 25 nM

## RGDGW
α5β1; Trp-157 in the D3-A3 loop involved
  specificity/selectivity for human α5β1: human α5β1-specific and α5β1-selective

## fibronectin
[16]
  reduction of affinity of fibronectin binding, human α5 Ile mutated to alanine: 200 fold
[17]
  reduction of affinity of fibronectin binding, human α5 Tyr mutated to alanine: 5 fold

## GACRRETAWACGA (disulfide 3-11 (inferred)) [cyclic peptide …]
[18]
  Ki: 31 nM
[19]
  Ki: 126 nM
[20]
  Ki: 76 nM

## GACRRETAWACGA (disulfide 3-11 (inferred)) [cyclic peptide GACRRETAWACGA]
[21]
  Ki: 47 nM
